Experimental data from ChEMBL document CHEMBL1255185, “Substituted 4-amino-1H-pyrazolo[3,4-d]pyrimidines as multi-targeted inhibitors of insulin-like growth factor-1 receptor (IGF1R) and members of ErbB-family receptor kinases” (Bioorg Med Chem Lett, 2010).
Activity calls are given as the source filed them. No cut-off for these calls is given here.

Tests used:
[1] = target: T1, Receptor tyrosine-protein kinase erbB-2 (Homo sapiens, UniProt P04626); assay: Inhibition of ErbB2
[2] = target: Epidermal growth factor receptor (Homo sapiens, UniProt P04626+P00533+Q15303+P21860); assay: Inhibition of EGFR L858 mutant; type: protein assay
Method in brief: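 Kinase inhibition was measured in a homogeneous time-resolved fluorescence assay. The EGFR enzyme construct carries the L858R activating mutation.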

[3] = target: T2, Insulin-like growth factor 1 receptor (Homo sapiens, UniProt P08069); assay: Inhibition of IGF1R
[4] = target: T1, Receptor tyrosine-protein kinase erbB-2; assay: Inhibition of ERBb2 phosphorylation in human BT474 cells by ELISA; type: cell-based, BT-474
Method in brief: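 ErbB2 phosphorylation was read out in ELISA format in BT474 human breast tumour cells, which highly express ErbB2.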

[5] = target: T2, Insulin-like growth factor 1 receptor; assay: Inhibition of IGF1R phosphorylation in human MIAPaCa cells by ELISA; type: cell-based
Method in brief: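 Cellular IGF1R phosphorylation was read out in ELISA format in MiaPaCa human pancreatic carcinoma cells, which express both IGF1R and EGFR.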

[6] = target: Epidermal growth factor receptor (Homo sapiens, UniProt P00533); assay: Inhibition of EGFR phosphorylation in human MIAPaCa cells by ELISA; type: cell-based
Mus musculus [7] = assay: Dose normalized AUC in po dosed C57BL/6 mouse; type: ADME, organism-based; conditions: in vivo
Method in brief: (§1)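 Mouse oral PK used a 10 mg/kg dose. AUC is normalized to dose (per mg/kg), and F is oral bioavailability.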

[8] = Clearance in iv dosed rat; type: ADME, organism-based; conditions: in vivo
Rattus norvegicus [9] = assay: Dose normalized AUC in iv dosed rat; type: ADME, organism-based; conditions: in vivo
Method in brief: (§2)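 Intravenous PK: AUC is normalized to dose and expressed per mg/kg.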

[10] = Half life in iv dosed C57BL/6 mouse; type: ADME, organism-based; conditions: in vivo
[11] = Tmax in po dosed rat; type: ADME, organism-based; conditions: in vivo
Method in brief: (§3)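 Rat oral PK used a 5 mg/kg dose. AUC is normalized to dose (per mg/kg), and F is oral bioavailability.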

[12] = Cmax in C57BL/6 mouse at 10 mg/kg, po; type: ADME, organism-based; design: dose 10 mg/kg, route oral; conditions: in vivo; method in brief: as §1
Mus musculus [13] = assay: Dose normalized AUC in iv dosed C57BL/6 mouse; type: ADME, organism-based; conditions: in vivo; method in brief: as §2
[14] = Cmax in rat at 5 mg/kg, po; type: ADME, organism-based; design: dose 5 mg/kg, route oral; conditions: in vivo; method in brief: as §3
[15] = Clearance in iv dosed C57BL/6 mouse; type: ADME, organism-based; conditions: in vivo
[16] = Tmax in po dosed C57BL/6 mouse; type: ADME, organism-based; conditions: in vivo; method in brief: as §1
[17] = Oral bioavailability in C57BL/6 mouse at 10 mg/kg; type: ADME, organism-based; conditions: in vivo; method in brief: as §1
[18] = Half life in iv dosed rat; type: ADME, organism-based; conditions: in vivo
Mus musculus [19] = assay: Inhibition of IGF1R phosphorylation in C57BL/6 mouse at 30 mg/kg, iv by Western blotting; type: functional
Method in brief: (§4)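 Female C57BL/6 mice were dosed iv with compound or vehicle; doses of 3, 10, 30 and 60 mg/kg were used. After 1 h, IGF-1 was given iv at 0.5 mg/kg, and mice were sacrificed 10 min later. Lung tissue was homogenized, and p-IGF1R and p-Akt were analyzed by Western blot. Drug levels in plasma and tissues were measured.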

Rattus norvegicus [20] = assay: Dose normalized AUC in po dosed rat; type: ADME, organism-based; conditions: in vivo; method in brief: as §3
[21] = Oral bioavailability in rat at 5 mg/kg; type: ADME, organism-based; conditions: in vivo; method in brief: as §3
Mus musculus [22] = assay: Inhibition of AKT phosphorylation in C57BL/6 mouse at 30 mg/kg, iv by Western blotting; type: functional, organism-based; design: dose 30 mg/kg; method in brief: as §4

Sequence of Epidermal growth factor receptor (Homo sapiens, UniProt P00533) (P00533 whole entry): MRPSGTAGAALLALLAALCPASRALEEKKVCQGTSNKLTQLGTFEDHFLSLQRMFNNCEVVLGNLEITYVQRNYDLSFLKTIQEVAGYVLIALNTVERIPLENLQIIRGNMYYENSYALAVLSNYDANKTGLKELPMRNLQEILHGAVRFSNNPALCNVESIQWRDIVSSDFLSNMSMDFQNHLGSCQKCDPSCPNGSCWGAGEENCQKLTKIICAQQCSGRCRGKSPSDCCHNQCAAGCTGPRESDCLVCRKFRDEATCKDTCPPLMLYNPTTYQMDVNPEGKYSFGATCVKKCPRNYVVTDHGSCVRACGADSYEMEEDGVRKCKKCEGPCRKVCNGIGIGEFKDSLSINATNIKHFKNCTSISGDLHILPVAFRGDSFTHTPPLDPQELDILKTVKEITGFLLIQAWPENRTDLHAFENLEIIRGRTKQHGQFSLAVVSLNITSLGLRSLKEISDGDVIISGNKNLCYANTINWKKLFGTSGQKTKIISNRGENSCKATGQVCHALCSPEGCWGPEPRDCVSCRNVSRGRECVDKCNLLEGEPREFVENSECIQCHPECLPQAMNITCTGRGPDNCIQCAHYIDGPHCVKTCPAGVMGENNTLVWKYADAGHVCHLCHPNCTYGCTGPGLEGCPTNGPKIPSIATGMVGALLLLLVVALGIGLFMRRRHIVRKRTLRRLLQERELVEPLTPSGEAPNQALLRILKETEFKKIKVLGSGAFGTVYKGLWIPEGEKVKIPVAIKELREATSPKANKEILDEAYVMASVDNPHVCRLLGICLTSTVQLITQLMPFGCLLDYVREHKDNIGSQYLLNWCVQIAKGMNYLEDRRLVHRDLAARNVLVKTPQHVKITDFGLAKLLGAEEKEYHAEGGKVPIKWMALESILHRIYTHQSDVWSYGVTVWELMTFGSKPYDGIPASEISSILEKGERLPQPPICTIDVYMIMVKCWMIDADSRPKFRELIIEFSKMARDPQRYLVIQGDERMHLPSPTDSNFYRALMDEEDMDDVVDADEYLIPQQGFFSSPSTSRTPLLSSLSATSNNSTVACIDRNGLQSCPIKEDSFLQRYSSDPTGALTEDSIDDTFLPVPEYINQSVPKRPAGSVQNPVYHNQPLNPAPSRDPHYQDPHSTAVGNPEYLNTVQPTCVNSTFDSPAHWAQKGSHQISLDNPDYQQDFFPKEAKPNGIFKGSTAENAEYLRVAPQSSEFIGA
T1 sequence (P04626 whole entry): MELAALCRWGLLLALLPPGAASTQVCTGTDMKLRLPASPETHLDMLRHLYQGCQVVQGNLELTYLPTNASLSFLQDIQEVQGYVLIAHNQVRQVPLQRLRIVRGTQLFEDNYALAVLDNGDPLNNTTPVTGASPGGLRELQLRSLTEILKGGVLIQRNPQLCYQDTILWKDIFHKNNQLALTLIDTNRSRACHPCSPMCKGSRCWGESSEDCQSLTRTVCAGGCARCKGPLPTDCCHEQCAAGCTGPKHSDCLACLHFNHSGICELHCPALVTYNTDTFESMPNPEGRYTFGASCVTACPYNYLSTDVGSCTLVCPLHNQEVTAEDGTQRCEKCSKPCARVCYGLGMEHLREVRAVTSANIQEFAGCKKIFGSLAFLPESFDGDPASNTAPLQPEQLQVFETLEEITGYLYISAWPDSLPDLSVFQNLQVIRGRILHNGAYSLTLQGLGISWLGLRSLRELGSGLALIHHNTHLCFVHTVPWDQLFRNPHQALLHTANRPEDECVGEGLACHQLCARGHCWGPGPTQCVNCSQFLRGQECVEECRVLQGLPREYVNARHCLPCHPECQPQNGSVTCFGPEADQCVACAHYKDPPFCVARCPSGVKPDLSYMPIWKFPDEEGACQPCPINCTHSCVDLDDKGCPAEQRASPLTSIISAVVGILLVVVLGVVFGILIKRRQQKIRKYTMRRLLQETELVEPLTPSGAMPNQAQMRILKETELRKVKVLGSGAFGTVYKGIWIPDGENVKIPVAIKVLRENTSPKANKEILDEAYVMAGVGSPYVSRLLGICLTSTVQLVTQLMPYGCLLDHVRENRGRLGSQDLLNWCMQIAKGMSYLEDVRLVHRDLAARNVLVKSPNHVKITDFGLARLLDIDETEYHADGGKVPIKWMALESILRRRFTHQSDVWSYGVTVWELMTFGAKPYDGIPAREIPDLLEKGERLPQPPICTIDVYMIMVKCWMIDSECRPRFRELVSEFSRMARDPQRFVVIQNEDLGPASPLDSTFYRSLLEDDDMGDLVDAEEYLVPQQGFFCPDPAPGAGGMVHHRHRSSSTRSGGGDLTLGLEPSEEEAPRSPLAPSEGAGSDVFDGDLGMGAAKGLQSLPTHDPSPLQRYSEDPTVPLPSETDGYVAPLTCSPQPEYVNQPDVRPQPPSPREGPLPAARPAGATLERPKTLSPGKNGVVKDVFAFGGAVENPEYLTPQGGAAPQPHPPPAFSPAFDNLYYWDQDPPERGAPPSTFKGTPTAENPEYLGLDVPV
T2 sequence (P08069 31-736 limits assumed): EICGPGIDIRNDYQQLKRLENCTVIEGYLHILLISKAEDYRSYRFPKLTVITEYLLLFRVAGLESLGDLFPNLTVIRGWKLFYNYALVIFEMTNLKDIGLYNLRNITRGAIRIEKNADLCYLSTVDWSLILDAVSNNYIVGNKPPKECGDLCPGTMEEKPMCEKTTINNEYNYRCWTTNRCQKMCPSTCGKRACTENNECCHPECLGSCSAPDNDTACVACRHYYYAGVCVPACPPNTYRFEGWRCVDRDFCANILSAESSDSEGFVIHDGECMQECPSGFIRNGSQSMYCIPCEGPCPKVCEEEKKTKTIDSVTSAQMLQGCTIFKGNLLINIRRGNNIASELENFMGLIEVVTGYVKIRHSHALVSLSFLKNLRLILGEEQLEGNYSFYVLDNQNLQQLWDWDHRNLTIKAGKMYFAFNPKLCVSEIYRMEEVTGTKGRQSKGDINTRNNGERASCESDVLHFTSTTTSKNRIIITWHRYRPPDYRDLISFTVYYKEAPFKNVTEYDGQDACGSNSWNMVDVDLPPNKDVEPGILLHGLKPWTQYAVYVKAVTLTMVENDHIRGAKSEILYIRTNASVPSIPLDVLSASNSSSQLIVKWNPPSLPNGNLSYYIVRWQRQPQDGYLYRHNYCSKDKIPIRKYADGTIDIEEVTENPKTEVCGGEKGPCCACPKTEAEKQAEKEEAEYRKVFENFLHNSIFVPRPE
T2 sequence (P08069 741-1367 limits assumed): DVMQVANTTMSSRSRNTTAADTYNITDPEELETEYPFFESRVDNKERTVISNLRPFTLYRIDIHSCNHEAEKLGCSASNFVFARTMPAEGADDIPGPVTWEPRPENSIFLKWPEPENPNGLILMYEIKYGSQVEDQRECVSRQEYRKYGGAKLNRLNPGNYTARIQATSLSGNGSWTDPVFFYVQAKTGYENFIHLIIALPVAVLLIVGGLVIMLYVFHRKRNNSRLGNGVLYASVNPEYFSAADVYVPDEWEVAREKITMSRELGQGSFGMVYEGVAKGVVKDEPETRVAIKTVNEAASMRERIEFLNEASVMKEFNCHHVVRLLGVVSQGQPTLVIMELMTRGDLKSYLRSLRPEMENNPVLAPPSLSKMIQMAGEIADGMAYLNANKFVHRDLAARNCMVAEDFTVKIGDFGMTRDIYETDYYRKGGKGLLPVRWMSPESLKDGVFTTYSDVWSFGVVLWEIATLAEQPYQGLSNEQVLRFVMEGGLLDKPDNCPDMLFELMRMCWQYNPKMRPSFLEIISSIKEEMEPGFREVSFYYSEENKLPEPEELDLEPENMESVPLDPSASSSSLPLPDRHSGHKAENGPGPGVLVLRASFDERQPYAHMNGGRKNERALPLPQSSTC

## CN1CCN([C@H]2CC[C@H](n3nc(-c4ccc(Nc5nc6cccc(Cl)c6o5)c(Cl)c4)c4c(N)ncnc43)CC2)CC1
[1]
  IC50: 29 nM
[2]
  IC50: 63 nM
[3]
  IC50: 49 nM

## COCCCN1CCN([C@H]2CC[C@H](n3nc(-c4ccc(Nc5nc6cccc(Cl)c6o5)cc4)c4c(N)ncnc43)CC2)CC1
[1]
  IC50: 21.5 nM
[2]
  IC50: 108 nM
[3]
  IC50: 72.4 nM

## Cc1cc(-c2nn([C@H]3CC[C@H](N4CCN(C)CC4)CC3)c3ncnc(N)c23)ccc1Nc1nc2cccc(Cl)c2o1
[2]
  IC50: 156 nM
[3]
  IC50: 196 nM

## CN1CCN([C@H]2C[C@@H](c3nc(-c4ccc5ccc(-c6ccccc6)nc5c4)c4c(N)nccn43)C2)CC1
[4]
  IC50: > 30000 nM
[5]
  IC50: 65 nM
[6]
  IC50: > 30000 nM

## Cc1cc(Br)c2oc(Nc3ccc(-c4cn([C@H]5CC[C@@H](N6CCN(C)CC6)CC5)c5ncnc(N)c45)cc3F)nc2c1
[1]
  IC50: > 62500 nM
[2]
  IC50: 1450 nM
[3]
  IC50: 94 nM

## Cc1cc(C)c2oc(Nc3ccc(-c4nn([C@H]5CC[C@@H](N6CCN(C)CC6)CC5)c5ncnc(N)c45)cc3F)nc2c1
[1]
  IC50: 4030 nM
[2]
  IC50: 2270 nM
[3]
  IC50: 160 nM

## COCCCN1CCN([C@H]2CC[C@@H](n3nc(-c4ccc(Nc5nc6cccc(Cl)c6o5)cc4)c4c(N)ncnc43)CC2)CC1
[1]
  IC50: 397 nM
[2]
  IC50: 874 nM
[3]
  IC50: 424 nM

## CN1CCN([C@H]2CC[C@@H](n3nc(-c4ccc(Nc5nc6cccc(C#N)c6o5)cc4)c4c(N)ncnc43)CC2)CC1
[2]
  IC50: 2810 nM
[3]
  IC50: 113 nM

## CC(C)N1CCN([C@H]2CC[C@@H](n3nc(-c4ccc(Nc5nc6cccc(Cl)c6o5)cc4)c4c(N)ncnc43)CC2)CC1
[1]
  IC50: 62 nM
[2]
  IC50: 322 nM
[3]
  IC50: 174 nM

## CN1CCN([C@H]2CC[C@H](n3nc(-c4ccc(Nc5nc6cccc(Cl)c6o5)cc4Cl)c4c(N)ncnc43)CC2)CC1
[1]
  IC50: 15.4 nM
[3]
  IC50: 4.1 nM

## Cc1cc(Cl)c2oc(Nc3ccc(-c4nn([C@H]5CC[C@@H](N6CCN(C)CC6)CC5)c5ncnc(N)c45)cc3)nc2c1
[1]
  IC50: 5230 nM
[2]
  IC50: 1130 nM
[3]
  IC50: 348 nM

## CN1CCN([C@H]2CC[C@@H](n3nc(-c4ccc(Nc5nc6cc(Cl)ccc6o5)c(F)c4)c4c(N)ncnc43)CC2)CC1
[2]
  IC50: 1470 nM
[3]
  IC50: 415 nM

## CC(C)N1CCC(N2CCC(n3nc(-c4ccc(Nc5nc6cccc(Cl)c6o5)cc4)c4c(N)ncnc43)CC2)CC1
[1]
  IC50: 15.1 nM
[2]
  IC50: 97 nM
[3]
  IC50: 115 nM

## CN1CCN([C@H]2CC[C@@H](n3nc(-c4ccc(Nc5nc6ccccc6o5)cc4)c4c(N)ncnc43)CC2)CC1
[2]
  IC50: 1660 nM
[3]
  IC50: 810 nM

## CN1CCN([C@H]2CC[C@@H](n3nc(-c4ccc(Nc5nc6cc(Cl)cc(Cl)c6o5)cc4)c4c(N)ncnc43)CC2)CC1
[2]
  IC50: 639 nM
[3]
  IC50: 584 nM

## CN1CCN([C@H]2CC[C@@H](n3nc(-c4ccc(Nc5nc6cccc(Cl)c6o5)cc4)c4c(N)ncnc43)CC2)CC1
[1]
  IC50: 200 nM
[2]
  IC50: 393 nM
[3]
  IC50: 77 nM

## CN1CCC(N2CCC(n3nc(-c4ccc(Nc5nc6cccc(Cl)c6o5)cc4)c4c(N)ncnc43)CC2)CC1
[1]
  IC50: 14.5 nM
[2]
  IC50: 99 nM
[3]
  IC50: 108 nM

## CN1CCN([C@H]2CC[C@H](n3nc(-c4ccc(Nc5nc6cccc(Cl)c6o5)c(F)c4)c4c(N)ncnc43)CC2)CC1
[4]
  IC50: 362 nM
[1]
  IC50: 16 nM
[5]
  IC50: 87 nM
[2]
  IC50: 37 nM
[3]
  IC50: 7.5 nM
[6]
  EC50: > 1000 nM
  IC50: 2880 nM

## COC(=O)c1cccc2nc(Nc3ccc(-c4nn([C@H]5CC[C@@H](N6CCN(C)CC6)CC5)c5ncnc(N)c45)cc3)oc12
[2]
  IC50: 3590 nM
[3]
  IC50: 179 nM

## COCCCN1CCC(N2CCC(n3nc(-c4ccc(Nc5nc6cccc(Cl)c6o5)cc4)c4c(N)ncnc43)CC2)CC1
[1]
  IC50: 13.8 nM
[2]
  IC50: 264 nM
[3]
  IC50: 283 nM

## CN1CCN([C@H]2CC[C@@H](n3nc(-c4ccc(Nc5nc6cccc(Cl)c6o5)c(F)c4)c4c(N)ncnc43)CC2)CC1
[1]
  IC50: 1350 nM
[2]
  IC50: 852 nM
[3]
  IC50: 72 nM

## Nc1ncnc2c1c(-c1ccc(Nc3nc4cccc(Cl)c4o3)cc1)nn2[C@H]1CC[C@H](N2CCOCC2)CC1
[1]
  IC50: 334 nM
[2]
  IC50: 1020 nM
[3]
  IC50: 42 nM

## CN1CCN([C@H]2CC[C@H](n3nc(-c4ccc(Nc5nc6cccc(Cl)c6o5)cc4)c4c(N)ncnc43)CC2)CC1
Mus musculus [7]
  AUC: 190 ng·h/mL
[8]
  clearance: 15.2 mL/min/kg
Rattus norvegicus [9]
  AUC: 1260 ng·h/mL
[10]
  half-life: 2.4 h
[11]
  Tmax: 8 h
[12]
  Cmax: 170 nM
[4]
  IC50: 340 nM
Mus musculus [13]
  AUC: 940 ng·h/mL
[14]
  Cmax: 160 nM
[15]
  clearance: 31.8 mL/min/kg
[1]
  IC50: 7.5 nM
[16]
  Tmax: 3 h
[17]
  bioavailability: 20%
[5]
  IC50: 207 nM
[2]
  IC50: 31.5 nM
[18]
  half-life: 8.4 h
Mus musculus [19]
  inhibition in vivo at 30 mg/kg: 50%
[3]
  IC50: 12.5 nM
Rattus norvegicus [20]
  AUC: 380 ng·h/mL
[21]
  bioavailability: 30%
[6]
  EC50: > 1000 nM
  IC50: 2300 nM
Mus musculus [22]
  inhibition: Active

## CC(C)N1CCN([C@H]2CC[C@H](n3nc(-c4ccc(Nc5nc6cccc(Cl)c6o5)cc4)c4c(N)ncnc43)CC2)CC1
[1]
  IC50: 9.8 nM
[2]
  IC50: 53.7 nM
[3]
  IC50: 45.1 nM

## Cc1cc(Nc2nc3cccc(Cl)c3o2)ccc1-c1nn([C@H]2CC[C@H](N3CCN(C)CC3)CC2)c2ncnc(N)c12
[1]
  IC50: 478 nM
[2]
  IC50: 530 nM
[3]
  IC50: 22 nM

## CN(C)C(=O)CN1CCN([C@H]2CC[C@H](n3nc(-c4ccc(Nc5nc6cccc(Cl)c6o5)cc4)c4c(N)ncnc43)CC2)CC1
[1]
  IC50: 21.5 nM
[2]
  IC50: 1840 nM
[3]
  IC50: 126 nM
